{"source": "paper PMC7439439", "about": "(Science Advances, 2020)", "key": {"[1]": {"conditions": "11 patients, oral formulation; cited from earlier work"}, "[2]": {"conditions": "primate studies, oral delivery; cited from earlier work"}, "[3]": {"system": "SF8628 orthotopic DIPG tumors", "assay": "Orthotopic SF8628 xenograft, histology after treatment", "assay_type": "in vivo, SCID mice", "how_it_was_run": "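NOD/SCID mice received 1 million luciferase-transduced SF8628 cells stereotactically into the pons (1.0 mm right, 0.5 mm posterior, 5.0 mm deep from lambda). Treatment started 21–24 days later over 2 weeks, using four CED infusions about 72 h apart, each over 6 min at 1.67 μl/min. Brains were then harvested. Nuclei on H&E and Ki67+ nuclei were counted on ≥5 40× fields. Apoptosis index was Cc3+ cells divided by tumour area × cellularity. H3Ac+ nuclei were counted per 10× field after colour deconvolution, Gaussian blur and thresholding.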"}, "[4]": {"assay": "Safety in mice", "assay_type": "in vivo"}, "[5]": {"system": "luciferase-tagged SF8628 flank tumors", "assay": "Flank model of DIPG, intraperitoneal treatment", "assay_type": "in vivo, athymic-nude mice", "how_it_was_run": "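Athymic-nude mice received subcutaneous right-flank implants of 40-mm3 chunks of luciferase-tagged SF8628 tumours grown in other nude mice. Tumour presence was confirmed by luciferase scan at 1 week. Dosing began at a mean caliper volume of 140 mm3: reference HDAC inhibitor 10 mg/kg, test compound 12 mg/kg (molecular-weight adjusted), or vehicle (10% DMSO, 36% PEG, 54% PBS). Dosing stopped at 1500 mm3 or euthanasia end points. Tumours were harvested on the last treatment day for acetylated-H3 immunoblot with GAPDH as loading control.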"}, "[6]": {"system": "RCAS-based DIPG tumors", "assay": "Survival study in tumor-bearing RCAS mice", "assay_type": "in vivo", "how_it_was_run": "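DIPG was induced in 3–5-day-old Ntva/p53fl/fl pups by pontine injection of DF1 cells carrying RCAS-PDGFB, H3K27M-GFP, CRE and luciferase. From day 21–24, over 2 weeks, mice received one of: intraperitoneal 10 mg/kg in 10% DMSO/36% PEG/54% PBS; intraperitoneal vehicle; or one or four CEDs of 10 μl, 100 μM in 1% DMSO/PBS (or vehicle), 72 h apart, each over 6 min. End point was ≥10% weight loss on two consecutive measurements, or other end points. Survival was analysed by log-rank.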"}, "[7]": {"conditions": "four CED doses at 72-hour intervals"}}, "note": "Like-named read-outs stand apart in the source and are kept apart here."}
{"compound": "Cc1[nH]c2ccccc2c1CCNCc1ccc(/C=C/C(=O)NO)cc1", "note": "[panobinostat]", "values": [{"measurement": "detection in CSF", "setting": "[1]", "value": "not detected"}, {"measurement": "detection in CSF", "setting": "[2]", "value": "failed at detecting significant amounts"}, {"measurement": "H3Ac in tumor cells versus intraperitoneal vehicle", "setting": "[3]; [7]", "value": "increase in H3Ac in tumor cells"}, {"measurement": "Ki67+ cycling cells versus vehicle", "setting": "[3]; [7]", "value": "decrease in overall Ki67^+ cycling cells"}, {"measurement": "apoptotic cell death, cleaved caspase-3 positive cells", "setting": "[3]; [7]", "value": "increase in apoptotic cell death"}, {"measurement": "tumor cellularity versus vehicle", "setting": "[3]; four CED doses at 72-hour intervals, H&E", "value": "decrease in tumor cellularity"}, {"measurement": "histological effects (cellularity, Ki67, Cc3, H3Ac)", "setting": "[3]; systemic treatment", "value": "failed to achieve any of these results"}, {"measurement": "toxicity after systemic injections", "setting": "[4]", "value": "significant toxicities including weight loss"}, {"measurement": "H3Ac in tumors by Western blotting", "setting": "[5]; animals sacrificed on the last day of treatment", "value": "recovery of H3Ac"}, {"measurement": "tumor growth compared to vehicle", "setting": "[5]; caliper tumor volume, daily intraperitoneal for 2 weeks", "value": "slowed down tumor growth"}, {"measurement": "median survival", "setting": "[6]; 4× CED, 10 μl 100 μM, 72 hours apart", "value": 63, "unit": "days"}, {"measurement": "median survival", "setting": "[6]; intraperitoneally, 10 mg/kg, over 2 weeks", "value": 35, "unit": "days"}, {"measurement": "median survival", "setting": "[6]; single CED session, 10 μl 100 μM", "value": 37.5, "unit": "days"}]}
